This is a sample that favours compounds with a hit; in the whole collection about 8.8% have one here.
RORA act: activators of human nuclear receptor RORA; activation, % at 10 µM; AID 560; 1.5% of 65,000 active; CHO-K1 Gal4-RORA LBD luciferase reporter, luminescence; percent increase over mock-subtracted basal signal;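 active means activation above the mean of all tested compounds plus 3 SD, cut at about 49% in these data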
S1P3 ag: agonists of human S1P3 receptor | Q99500 | S1P3 NFAT-BLA reporter cells, agonism, FRET ratio; relative to 1 µM S1P, basal subtracted | activation, % at 4.5 µM | 0.1% of 60,000 active;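 active means activation above the screen-wide mean plus 3 SD, cut at about 4.5% in these data, passing the limit was not always enough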
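material = human S1P3 NFAT-BLA reporter CHO cells | schedule = 4 h compound at 37 °C, 2 h substrate at RT | measured by = fluorescent BLA substrate, ex 405 nm, em 460/535 nm ratio | controls = 1 µM S1P reference | replication = primary once, confirmation triplicate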
SF1 activator: SF-1 (human) activation | Q13285 | CHO-K1 Gal4-SF-1 LBD luciferase reporter; % increase over DMSO SF-1-specific signal | activation, % at 10 µM | 1.9% of 65,000 active;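 active means activation above the mean activation of all tested compounds plus 3 SD, cut at about 50% in these data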
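Assay system: CHO-K1 cells co-transfected with Gal4 DBD–human SF-1 LBD, 5xGal4 luciferase reporter; doses: 10 µM only; incubation: 20 h compound exposure at 37 °C after 1 h cell settling; signal: luciferase light emission; evaluation: percent activation versus DMSO; repeats: one test per compound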
S1P1 ag-PAM: activates or potentiates agonism at human S1P1 receptor | S1P1 CRE-bla cells, forskolin, beta-lactamase FRET, potentiator mode; S1P1 agonist co-added at EC20, 2 nM; 100% = saturating reference agonist, 0% = basal | activation, % at 9.5 µM | 0.57% of 56,000 active;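 active means activation above a cutoff set at the mean activation of all tested compounds plus 3 SD, cut at about 54% in these data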;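 further: forskolin at 4 µM as EC80 and the EC20 agonist is SEW2871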
M1 agonist: agonists of M1 muscarinic receptor | B-score at 10 µM | 3% of 64,000 active | CHO-M1 cells, Fluo-4 calcium fluorescence, agonist mode; hits give high values | AID 626;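 active means fluorescence rise, raw or as B-score row- and column-corrected plate score, outside the 99.7% band of its plate's samples, either direction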
M1 antag: blocks the rat M1 muscarinic receptor response to acetylcholine; AID 628; CHO-M1 cells, Fluo-4 calcium, ACh EC80 antagonist mode; hits give low values; B-score at 10 µM; 3.4% of 64,000 active; P08482;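 active means calcium fluorescence response, raw or row-and-column corrected B-score, differing from the plate sample mean either way at a set confidence level, mostly lower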
M1 agonist conf: confirmation of rat M1 muscarinic receptor agonists | 19% of 1,700 active | fluorescence change (max-min) at 10 µM | shares compounds with M1 agonist | CHO-M1 cells, Fluo-4 calcium fluorescence, agonist mode; actives lie on both sides | AID 1488;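 active means fluorescence change differs from the solvent-only DMSO control mean at a set confidence level in both duplicate runs; inconclusive means differs from solvent-only control mean in just one of two runs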;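 further: an EC20 dose of acetylcholine follows compound addition during the same imaging run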
M4 agonist ctr: activates rat M4 receptor in counter-screen for M1 agonists; shares compounds with M1 agonist; CHO M4/Gqi5 cells, Fluo-4 calcium fluorescence, agonist mode; actives lie on both sides; fluorescence change (max-min) at 10 µM; 9% of 1,700 active;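 active means fluorescence change differing from the plate's solvent-only control wells at 99.7% confidence in both duplicates, whether higher or lower; inconclusive means differs from solvent controls in only one of two duplicates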
Target sequence (P08485 whole entry, looked up): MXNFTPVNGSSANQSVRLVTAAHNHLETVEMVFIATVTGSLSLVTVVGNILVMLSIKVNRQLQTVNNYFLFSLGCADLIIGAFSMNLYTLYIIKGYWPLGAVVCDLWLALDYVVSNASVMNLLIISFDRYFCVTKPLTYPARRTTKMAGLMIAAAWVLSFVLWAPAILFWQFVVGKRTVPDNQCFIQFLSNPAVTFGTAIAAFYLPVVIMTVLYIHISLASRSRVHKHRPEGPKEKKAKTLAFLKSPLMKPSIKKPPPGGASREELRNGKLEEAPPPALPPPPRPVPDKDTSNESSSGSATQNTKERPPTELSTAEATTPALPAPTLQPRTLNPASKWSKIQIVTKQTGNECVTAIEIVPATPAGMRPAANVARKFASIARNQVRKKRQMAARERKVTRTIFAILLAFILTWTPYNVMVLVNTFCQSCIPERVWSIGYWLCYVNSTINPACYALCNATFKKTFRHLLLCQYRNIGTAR
Hits are given with their value; 0 = inactive; ? = inconclusive; - = no result given.

SMILES | RORA act | S1P3 ag | SF1 activator | S1P1 ag-PAM | M1 agonist | M1 antag | M1 agonist conf | M4 agonist ctr
Clc1ccc(C(c2nnnn2C2CCCC2)N2CCSCC2)cc1 (stereo not given) | 0 | 0 | 0 | 0 | 8 | 0 | 0 | ?
CCCn1nnnc1SCC(=O)Nc1nnc(CC)s1 | 0 | 0 | 0 | 0 | 2.6 | 0 | 0 | ?
C=CCNc1ncnc2c1[nH]c1ccc(C)cc12 | 0 | 0 | 0 | 0 | 4.2 | 0 | 0 | 0
CCOc1cccc(N2C(=O)CC(NCc3ccc(S(N)(=O)=O)cc3)C2=O)c1 (stereo not given) | 0 | 0 | 0 | 0 | 0 | 0 | - | -
COc1cccc(-c2ccc(-c3noc(-c4ccccc4F)n3)c(OC)n2)c1 | 0 | 0 | 0 | - | 15 | 0 | 0 | 0
CCCCOC(=O)C(C#N)c1nc2ccccc2nc1N1CCN(Cc2ccc3c(c2)OCO3)CC1 (stereo not given) | 0 | 0 | 0 | 0 | 14 | 0 | 0 | 0
Cn1c(-c2ccc3c(c2)OCO3)cnc1N | 0 | 0 | 0 | 0 | 0 | 0 | - | -
CCOC(=O)C1CCCN(c2nc3ccccc3nc2C(C#N)C(=O)OCCOC)C1 (stereo not given) | 0 | 0 | 0 | 0 | 6.8 | 0 | 0 | 0
CCOC(=O)c1cc2c(=O)n3ccccc3nc2n(CCOC)c1=NC(=O)c1ccncc1 | 0 | - | 0 | - | 2.2 | 0 | 0 | 0
Cc1ccc(O)c(NC(=O)c2cccc(NC(=O)c3ccco3)c2)c1 | 0 | - | 0 | - | 2.6 | 0 | -26 | 0
Cc1nc(-c2ccccc2)nc2[nH]c(C(C)C)cc(=O)c12 | 0 | 0 | 0 | 0 | 0 | 0 | - | -
COc1ccc(-n2nnnc2SCC(=O)c2ccc(O)c(O)c2)cc1 | 0 | 0 | 0 | 0 | 11 | 0 | 0 | 0
CCN(CC)c1ccc2cc(-c3nc4ccccc4n3C)c(=O)oc2c1 | 0 | 0 | 0 | 0 | 65 | 0 | 280 | 400
CCc1nc2ccccc2c(C(=O)OCC(=O)NCCCN2CCCC2=O)c1C | 0 | 0 | 0 | 0 | 0 | 0 | - | -
CC(C)(C)NC(=O)CN(C(=O)CS(=O)CC(=O)Nc1ccc(F)cc1)c1ccc(Cl)cc1 (stereo not given) | 0 | 0 | 0 | 0 | 0 | 0 | - | -
C=C(C)c1cccc(C(C)(C)NC(=O)Nc2ccc3[nH]c(=O)[nH]c3c2)c1 | 0 | 0 | 0 | 0 | 0 | 0 | - | -
Cc1ccc2nc(-c3cccc(NC(=O)c4ccco4)c3)[nH]c2c1 | 0 | 0 | 0 | - | 7 | 0 | 0 | 0
Cc1ccc(S(=O)(=O)c2cccc(S(=O)(=O)N3CCCC3)c2)cc1S(=O)(=O)N1CCCC1 | 0 | - | 0 | - | 4.2 | -6.4 | 0 | ?
N#CC(C(=O)NC1CCCCC1)c1nc2ccccc2nc1N1CCN(c2ccc(F)cc2)CC1 (stereo not given) | 0 | 0 | 0 | 0 | 14 | 0 | 241 | ?
COC(=O)c1ccccc1S(=O)(=O)Nc1ccc(OC)nc1 | 0 | 0 | 0 | 0 | 0 | 0 | - | -
CC(=O)Nc1nc(C)c(-c2csc(Nc3ccc(O)cc3)n2)s1 | 0 | 0 | 0 | 0 | 6.4 | -2 | 0 | ?
COc1ccc(CCNC(=O)c2ccccc2NC(=O)c2ccco2)cc1OC | 0 | 0 | 0 | 0 | 4 | 0 | ? | -77
C=CCSc1nnc(NC(=O)c2cccc(S(=O)(=O)N3CCOCC3)c2)s1 | 0 | 0 | 0 | 0 | 0 | 0 | - | -
CCc1ccc(NC(=O)c2cc(C)on2)cc1 | 0 | 0 | 0 | 0 | 0 | 0 | - | -
CCOC(=O)CCCc1sc(N)nc1-c1[nH]c(=O)[nH]c1C | 0 | 0 | 0 | 0 | 0 | 0 | - | -
SMILES | RORA act | S1P3 ag | SF1 activator | S1P1 ag-PAM | M1 agonist | M1 antag | M1 agonist conf | M4 agonist ctr
O=c1c2ccccc2nc2n1CCN2Cc1ccc(Cl)cc1 | 0 | 0 | 0 | 0 | 5.6 | 0 | ? | 0
COc1ccc(CN(Cc2cc3cccc(C)c3[nH]c2=O)C(=O)N(C)C)cc1 | 0 | 0 | 0 | 0 | 3.5 | 0 | 0 | 0
O=c1c2ccccc2nc2n1CCCS2 | 0 | 0 | 0 | 0 | 0 | 0 | - | -
COCCN1C(=O)C(=O)/C(=C(/O)c2cccc(S(=O)(=O)N(C)C)c2)C12C(=O)N(C)c1ccccc12 (stereo not given) | 0 | 0 | 0 | 0 | 0 | 0 | - | -
Cn1c(=O)c2nc(NCc3ccccc3)cnc2n(C)c1=O | 0 | 0 | 0 | 0 | 10 | 0 | 203 | 166
COc1cc(OC)cc(OCC(O)Cn2ccnc2)c1 (stereo not given) | 0 | 0 | 0 | 0 | 0 | 0 | - | -
CCCC(=O)Nc1nc(-c2ccc3c(c2)OCCO3)cs1 | 63 | 0 | 61 | 0 | 3.2 | 0 | 0 | 0
CS(=O)(=O)N(CCC(=O)O)Cc1ccccc1 | 0 | 0 | 0 | 0 | 0 | 0 | - | -
CCCn1nnnc1NC(=O)CSc1ccc(Cl)cc1 | 0 | 0 | 0 | 0 | 0 | 0 | - | -
CC(=O)c1cc(OC(=O)c2ccncc2)ccc1OC(=O)c1ccncc1 | 0 | 0 | 0 | 0 | 4.4 | 0 | 0 | 0
Cc1nn(-c2ccccc2)c2sc(C(=O)C(C#N)c3ccccn3)cc12 (stereo not given) | 0 | 0 | 0 | 0 | 0 | 0 | - | -
O=c1c(O)c(-c2cccs2)oc2ccccc12 | 0 | 0 | 0 | 0 | 140 | -1.6 | 696 | 622
CCOc1ccc(OCC)c(NC(=O)CCn2c(=O)oc3ccccc32)c1 | 0 | 0 | 0 | 0 | 0 | 0 | - | -
CCOC(=O)Cn1c(=O)oc2cc(S(=O)(=O)Nc3ccc(F)cc3)ccc21 | 0 | 0 | 0 | 0 | 3.8 | 0 | 0 | 0
Cc1nn2c(-c3cccc(NC(=O)c4ccco4)c3)nnc2c2ccccc12 | 0 | 0 | 0 | 0 | 5.8 | 0 | 0 | ?
COc1ccc(C(c2nnnn2C2CCCC2)N2CCC(C)CC2)cc1 (stereo not given) | 0 | 0 | 0 | 0 | 0 | 0 | - | -
O=C(Nc1ccc(CCC(=O)N2CCCC2)cc1)c1ncn[nH]1 | 0 | 0 | 0 | 0 | 1.8 | 0 | 0 | 0
CCCS(=O)(=O)N1CCc2cc(OC)c(OC)cc2C1 | 0 | 0 | 0 | 0 | 0 | 0 | - | -
COc1ccc(-c2noc(-c3ccccc3-c3ccccc3)n2)cc1OC | 0 | 0 | 0 | - | 0 | 0 | - | -
COc1ccc2c(=O)c(C(=O)NCCc3ccc(OC)c(OC)c3)c[nH]c2c1 | 0 | 0 | 0 | 0 | 4.9 | 0 | ? | ?
COc1ccc(C2=CC(c3ccc(Cl)cc3)n3cnnc3N2)cc1OC (stereo not given) | 0 | - | 0 | - | 6.8 | 0 | 223 | 190
CN(C)/C=N/c1c(C(=O)NCc2ccccc2)nnn1Cc1ccccc1 | 0 | 0 | 0 | 0 | 0 | 0 | - | -
